In ChEMBL document CHEMBL1135587, “Discovery and structure-activity relationship of N-(ureidoalkyl)-benzyl-piperidines as potent small molecule CC chemokine receptor-3 (CCR3) antagonists” (J Med Chem, 2002) one finds IC50 data, which are given here for 1 compound.

The assay has as its target T1, C-C chemokine receptor type 3 (Homo sapiens, UniProt P51677).
T1 sequence (P51677 whole entry): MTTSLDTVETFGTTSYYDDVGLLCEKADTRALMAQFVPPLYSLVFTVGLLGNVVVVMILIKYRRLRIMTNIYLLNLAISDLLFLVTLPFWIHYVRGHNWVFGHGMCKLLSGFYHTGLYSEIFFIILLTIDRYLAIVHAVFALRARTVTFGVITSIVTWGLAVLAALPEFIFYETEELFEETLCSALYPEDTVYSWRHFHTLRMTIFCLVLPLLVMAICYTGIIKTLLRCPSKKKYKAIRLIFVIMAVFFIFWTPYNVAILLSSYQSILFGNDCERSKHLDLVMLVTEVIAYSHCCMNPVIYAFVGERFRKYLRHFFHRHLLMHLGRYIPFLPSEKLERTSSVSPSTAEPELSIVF
Briefly: Evaluated for its inhibitory activity against human Chemokine receptor type 3 expressed in chinese hamster ovary cells. The class given is cell-based, CHO. The procedure, abridged:
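Competition binding on CHO cells transfected with human CCR3, 5×10^5 cells per well, against 125I-human eotaxin at 150 pM final. Binding buffer: RPMI 1640 with 0.5% BSA, 20 mM HEPES, 5 mM MgCl2. Incubated 30 min at room temperature, then filtered on protamine-treated plates and washed with buffer plus 0.5 M NaCl before counting. Background binding defined with 100 nM eotaxin. Percent inhibition taken against the compound-free total. Values usually mean of three determinations.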

What is called IC50 is the point on the concentration scale where inhibition reaches its midpoint. A higher IC50 goes with lower potency. In turn, `OC1(c2ccc(Cl)cc2)CCN(Cc2ccccc2)CC1` gave an IC50 of 18.7 µM.
